According to article PMC6796888 (ACS Omega, 2019):
≈ marks a conversion by molar mass, not a printed value. Values belong to the compound of their own block, whether it stands above or below them.

Experiments:
[1] = tested on: S. typhimurium; test: Synergistic assay with ciprofloxacin; format: cell-based, Salmonella typhimurium; settings: for MIC: Salmonella enterica, TYPHIMURIUM, read-out: MIC alone
[2] = tested on: E. coli; test: Synergistic assay with ciprofloxacin; format: cell-based, Escherichia coli
[3] = tested on: S. pneumoniae; test: Synergistic assay with ciprofloxacin; format: cell-based, Streptococcus pneumoniae; settings: for MIC: Streptococcus pneumoniae, read-out: MIC alone
[4] = tested on: P. aeruginosa; test: Synergistic assay with ciprofloxacin; format: cell-based
[5] = tested on: E. faecalis; test: Synergistic assay with ciprofloxacin; format: cell-based, Enterococcus faecalis; settings: for MIC: Enterococcus faecalis, read-out: MIC alone
[6] = tested on: E. coli ATCC 25922; test: In vitro screening, % growth inhibition at 250 μg/mL; format: cell-based, Escherichia coli; settings: for inhibition at 250 µg/mL: Escherichia coli, ATCC25922, 24 h, read-out: % inhibition at 250 μg/mL
Summary of the method: (§1)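 Test compounds dissolved in DMSO and diluted in test medium. Mid-log cultures diluted in nutrient broth to McFarland standard and treated with 250 μg/mL in 96-well plates, 37 °C, 160 rpm, 24 h. Growth read as OD at 580 nm; % inhibition calculated from absorbance against untreated growth. Run twice on different occasions.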

[7] = tested on: S. pneumoniae; test: Time–kill curve assay; format: cell-based, Streptococcus pneumoniae; settings: up to 24 h
Summary of the method: (§2)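 Nutrient broth inoculated with about 2 × 10^6 cells of fresh culture, two-fold diluted and exposed to test compound at MIC or 2MIC; untreated control included. Incubation at 37 °C, 160 rpm. At 0, 2, 4, 8 and 24 h, 100 μL was diluted in sterile saline, 50 μL plated on nutrient agar and colonies counted after 24 h at 37 °C. Duplicate; mean log10 CFU/mL plotted against time.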

[8] = tested on: S. pneumoniae MTCC 655; test: In vitro screening, % growth inhibition at 250 μg/mL; format: cell-based, Streptococcus pneumoniae; settings: for inhibition at 250 µg/mL: Streptococcus pneumoniae, MTCC655, 24 h, read-out: % inhibition at 250 μg/mL
Summary of the method: as §1

[9] = tested on: E. coli cells; test: Confocal laser microscopy with DAPI staining; format: cell-based, Escherichia coli; settings: MIC of 4l for 3 h
[10] = tested on: S. pneumoniae MTCC 655; test: Spot assay; format: cell-based, Streptococcus pneumoniae; settings: 2MIC, 6 h exposure
Summary of the method: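 Mid-log S. pneumoniae MTCC 655 harvested and diluted in sterile PBS to McFarland standard. 2 mL suspension exposed to test compound at 2MIC, MIC or 0.5MIC, 37 °C, 160 rpm, 6 h. 2 μL spots put on nutrient agar, 37 °C for 24 h, growth scored +/−. Ciprofloxacin-treated positive and untreated negative controls. Triplicate, three occasions.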

[11] = tested on: E. faecalis MTCC 439; test: MIC by broth microdilution; format: cell-based; settings: Enterococcus faecalis, MTCC439
[12] = tested on: E. coli; test: Time–kill curve assay; format: cell-based, Escherichia coli
Summary of the method: as §2

[13] = tested on: P. auroginosa MTCC 2453; test: MIC by broth microdilution; format: cell-based, Pseudomonas auroginosa; settings: Pseudomonas, MTCC2453
[14] = tested on: E. coli ATCC 25922; test: Disk diffusion assay; format: cell-based, Escherichia coli
[15] = tested on: E. coli ATCC 25922; test: MIC by broth microdilution; format: cell-based; settings: Escherichia coli, ATCC25922
[16] = tested on: S. typhimurium MTCC 3224; test: In vitro screening, % growth inhibition at 250 μg/mL; format: cell-based, Salmonella typhimurium; settings: 24 h
Summary of the method: as §1

[17] = tested on: E. faecalis MTCC 439; test: as above; format: cell-based, Enterococcus faecalis; settings: for inhibition at 250 µg/mL: Enterococcus faecalis, MTCC439, 24 h, read-out: % inhibition at 250 μg/mL
Summary of the method: as §1

[18] = tested on: S. pneumoniae MTCC 655; test: Disk diffusion assay; format: cell-based, Streptococcus pneumoniae
[19] = tested on: P. auroginosa MTCC 2453; test: In vitro screening, % growth inhibition at 250 μg/mL; format: cell-based, Pseudomonas auroginosa; settings: for % inhibition at 250 μg/mL: P. auroginosa MTCC 2453, 24 h; for inhibition at 250 µg/mL: Pseudomonas, MTCC2453, 24 h, read-out: % inhibition at 250 μg/mL
Summary of the method: as §1

[20] = tested on: S. pneumoniae; test: Growth kinetic studies; format: cell-based, Streptococcus pneumoniae; settings: 2MIC and MIC
[21] = tested on: S. pneumoniae MTCC 655; test: MIC by broth microdilution; format: cell-based; settings: Streptococcus pneumoniae, MTCC655
[22] = tested on: S. typhimurium MTCC 3224; test: MIC by broth microdilution; format: cell-based; settings: Salmonella enterica, MTCC3224|TYPHIMURIUM
[23] = tested on: E. coli biofilm; test: Biofilm formation assessment by SEM; format: cell-based, Escherichia coli; settings: 24 h
Summary of the method: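 Sterile glass pieces (10 mm2) placed in nutrient broth with 0.5% extra glucose and inoculated with fresh E. coli primary culture. […] Glass washed with PBS and fixed overnight in 2.5% glutaraldehyde/2% paraformaldehyde in 0.1 M phosphate buffer pH 7.4. Washed, dried, imaged by SEM; untreated control included.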

[24] = tested on: S. pneumoniae biofilm; test: Biofilm assessment by XTT assay; format: cell-based, Streptococcus pneumoniae
[25] = tested on: E. coli biofilm; test: Biofilm assessment by XTT assay; format: cell-based, Escherichia coli; settings: for reduction in absorbance (biofilm, XTT): 24 h
Summary of the method: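 Biofilms grown from 100 μL standardized cell suspension in nutrient broth with 0.5% extra glucose, 37 °C, 24 h, static. […] Washed again, XTT salt added for 90 min at 37 °C in the dark, A490 read. % inhibition taken from dose–response curves.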

[26] = tested on: E. coli; test: Growth kinetic studies; format: cell-based, Escherichia coli; settings: 2MIC and MIC
[27] = Hemolytic assay; format: cell-based; settings: human, human red blood cells (erythrocytes/PBS suspension)
Summary of the method: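 Human blood from a healthy donor was collected in EDTA and spun at 2000 rpm for 10 min at room temperature. Erythrocytes were PBS-washed, made into a 10% (v/v) suspension and diluted 1:10. Test compound (400–3.125 μg/mL in PBS) mixed with an equal volume of this suspension, 1 h at 37 °C, then spun.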

[28] = S. typhimurium, 4l combined with CIP
[29] = S. pneumoniae, 4l combined with CIP
[30] = P. aeruginosa, 4l combined with CIP
[31] = E. faecalis, 4l combined with CIP

MIC in combination [1, 28]: 0.25 µg/mL
MIC [1]: 0.25 µg/mL
MIC in combination ([2]; E. coli, 4l combined with CIP): 0.125 µg/mL
MIC in combination [3, 29]: 0.0625 µg/mL
MIC [3]: 0.25 µg/mL
MIC in combination [4, 30]: 0.5 µg/mL
MIC in combination [5, 31]: 0.0625 µg/mL
MIC [5]: 0.25 µg/mL
SMILES: O=C(O)c1cn(C2CC2)c2cc(N3CCNCC3)c(F)cc2c1=O [CIP, ciprofloxacin, reference compound]

MIC in combination [1, 28]: 3.90 µg/mL
MIC [1]: 250 µg/mL
MIC [11]: 250 µg/mL (≈ 620 µM)
MIC in combination ([2]; E. coli, 4l combined with CIP): 3.90 µg/mL
MIC ([2]; Escherichia coli, read-out: MIC alone): 125 µg/mL
MIC [13]: 125 µg/mL (≈ 310 µM)
MIC [15]: 125 µg/mL (≈ 310 µM)
MIC in combination [3, 29]: 3.90 µg/mL
MIC [3]: 125 µg/mL
MIC in combination [4, 30]: 15.63 µg/mL
MIC ([4]; Pseudomonas aeruginosa, read-out: MIC alone): 250 µg/mL
MIC in combination [5, 31]: 3.90 µg/mL
MIC [5]: 250 µg/mL
MIC [21]: 125 µg/mL (≈ 310 µM)
MIC [22]: 250 µg/mL (≈ 620 µM)
SMILES: CNC1=C([N+](=O)[O-])C2(C(=O)Nc3ccccc32)C2=C(O1)C(=O)c1ccccc1C2=O (stereo not shown) [Compound 4l]
% inhibition at 250 μg/mL ([6]; E. coli ATCC 25922, 250 μg/mL, 24 h): complete inhibition
inhibition at 250 µg/mL [6]: 100%
killing activity (time–kill) ([7]; 2MIC): almost completely killed bacterial cells
killing activity (time–kill) ([7]; MIC): significant decrease in log10 CFU/mL
% inhibition at 250 μg/mL ([8]; S. pneumoniae MTCC 655, 250 μg/mL, 24 h): complete inhibition
inhibition at 250 µg/mL [8]: 100%
effect on E. coli cells under confocal microscopy (DAPI) [9]: reduction in the number of living cells
FICI [1, 28]: 1.01
mode of interaction [1, 28]: indifferent (An FIC index result of >0.5 but <4 was considered indifferent)
growth in spot assay (in words) [10]: no S. pneumoniae growth
FICI ([2]; E. coli, 4l combined with CIP): 0.53
killing activity (time–kill) ([12]; 2MIC, after 24 h): complete eradication
killing activity (time–kill) ([12]; MIC, up to 24 h): significant decrease in log10 CFU/mL
additional opaque zone of inhibition ([14]; 2MIC, MIC and 0.5MIC disks): 3 ± 1 mm
clear zone of inhibition ([14]; disk with 0.5MIC (62.5 μg/mL)): 14 mm
clear zone of inhibition ([14]; disk with 2MIC (250 μg/mL)): 18 mm
clear zone of inhibition ([14]; disk with MIC (125 μg/mL)): 17 mm
FICI [3, 29]: 0.29
mode of interaction [3, 29]: synergistic (Synergy and antagonism were defined by FIC indices of <0.5 and >4, respectively)
% inhibition at 250 μg/mL [16]: complete inhibition
% inhibition at 250 μg/mL ([17]; E. faecalis MTCC 439, 250 μg/mL, 24 h): complete inhibition
inhibition at 250 µg/mL [17]: 100%
additional opaque zone of inhibition ([18]; 2MIC, MIC and 0.5MIC disks): 3 ± 1 mm
clear zone of inhibition ([18]; disk with 0.5MIC (62.5 μg/mL)): 14 mm
clear zone of inhibition ([18]; disk with 2MIC (250 μg/mL)): 17 mm
clear zone of inhibition ([18]; disk with MIC (125 μg/mL)): 15 mm
% inhibition at 250 μg/mL [19]: complete inhibition
inhibition at 250 µg/mL [19]: 100%
continuous lag phase (no substantial growth) [20]: 24 h
FICI [4, 30]: 1.06
mode of interaction [4, 30]: indifferent (An FIC index result of >0.5 but <4 was considered indifferent)
FICI [5, 31]: 0.27
mode of interaction [5, 31]: synergistic (Synergy and antagonism were defined by FIC indices of <0.5 and >4, respectively)
biofilm appearance under SEM ([23]; 2MIC): very few scattered bacterial cells
biofilm appearance under SEM ([23]; MIC): significant damage in biofilm formation
effect on biofilm formation (XTT) ([24]; even at MIC, 24 h): almost completely disrupted biofilm formation
effect on biofilm formation (XTT) ([24]; sub-MIC: MIC/2, MIC/4, MIC/8): significant reduction in biofilm formation
reduction in absorbance (biofilm, XTT) ([25]; 2MIC (by order)): 80%
reduction in absorbance (biofilm, XTT) ([25]; 4MIC (first of 4MIC, 2MIC, MIC by order)): 97%
reduction in absorbance (biofilm, XTT) ([25]; MIC (by order)): 77%
effect on biofilm formation (XTT) ([25]; sub-MIC: MIC/2, MIC/4, MIC/8): significant reduction in biofilm formation
continuous lag phase (no substantial growth) [26]: 24 h
hemolysis at 1 h, 100 μg/mL [27]: 13%
hemolysis at 1 h, 200 μg/mL [27]: 20%
hemolysis at 1 h, 400 μg/mL [27]: 32%

The next lines start with the compound.

SMILES: CNC1=C([N+](=O)[O-])C2(C(=O)Nc3ccc(Br)cc32)C2=C(CC(C)(C)CC2=O)O1 (stereo not shown) [Compound 4c]
inhibition at 250 µg/mL [6]: 40.7%
inhibition at 250 µg/mL [8]: 21.5%
MIC [13]: 250 µg/mL (≈ 558 µM)
inhibition at 250 µg/mL [17]: 38.1%
% inhibition at 250 μg/mL [19]: complete growth inhibition
inhibition at 250 µg/mL [19]: 100%

SMILES: CNC1=C([N+](=O)[O-])C2(C(=O)Nc3ccccc32)c2c(c3ccccc3oc2=O)O1 (stereo not shown) [Compound 4i]
inhibition at 250 µg/mL [6]: 15.4%
inhibition at 250 µg/mL [8]: 1.96%
inhibition at 250 µg/mL [17]: 7.5%
inhibition at 250 µg/mL [19]: 6.58%

SMILES: CNC1=C([N+](=O)[O-])C2(C(=O)Nc3ccccc32)C2=C(CC(C)(C)CC2=O)O1 (stereo not shown) [Compound 4a, 7,7-Dimethyl-2-(methylamino)-3-nitro-7,8-dihydrospiro[chromene-4,3′-indoline]-2′,5(6 H)-dione]
inhibition at 250 µg/mL [6]: 43.2%
inhibition at 250 µg/mL [8]: 29.7%
inhibition at 250 µg/mL [17]: 41.5%
inhibition at 250 µg/mL [19]: 37.3%
